Structures are written as SMILES. The source made the active and inactive calls. The rule behind the calls is not given here.

Experiment [1] has as its system Rattus norvegicus. The experiment is described as follows: Termination of pregnancy in intact rat assessed as fetal resorption administered into uterine lumen on day 7 measured on day 14. It counts as functional, organism-based.
The subject of experiment [2] is Rattus norvegicus. The experiment is described as follows: Progestational activity in 9-day old pregnant bilateral ovariectomized Sprague-Dawley albino rat assessed as viable fetus at 0.055 to 0.11 mg, sc for 3 days beginning 3 hrs prior to overiectomy measured on day 12 in presence of 17beta-estradiol. It counts as functional, organism-based. In a few lines: (§1)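 Albino rats (Holtzman), 9 days pregnant and weighing 275–305 g, were used in groups of five. They received subcutaneous steroid in 0.2 mL sesame oil together with 17β-estradiol, 3 h before bilateral ovariectomy. Injections were repeated every 12 h for 3 days. On day 12 the animals were killed, opened by a ventral longitudinal incision, and the intact uteri removed to examine the fetuses.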

Experiment [3] concerns the target 3-alpha-(or 20-beta)-hydroxysteroid dehydrogenase (Streptomyces exfoliatus) (UniProt P19992). As to the kind of experiment: Inhibition of 20beta-hydroxy steroid dehydrogenase in Streptomyces hydrogenans assessed as half life of enzyme inactivation at 50 uM. The method in brief:
(§2)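 20β-Hydroxy steroid dehydrogenase from Streptomyces hydrogenans (4.2×10^-7 M) in 0.05 M phosphate buffer, pH 7.0, with 15% glycerol, was incubated with the bromoacetate steroid at 5×10^-5 M at 25 °C. Remaining activity was followed over time as NADH-dependent cortisone reduction to assess time-dependent, irreversible inactivation. The inactivation half-life was taken from the rate of activity loss.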

In experiment [4] the test system is Rattus norvegicus. The experiment is described as follows: Progestational activity in 9-day old pregnant bilateral ovariectomized Sprague-Dawley albino rat assessed as viable fetus at 1 mg, sc for 3 days beginning 3 hrs prior to overiectomy measured on day 12 in presence of 17beta-estradiol. It counts as functional, organism-based. The method in brief:
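Groups of five 9-day-pregnant albino rats (275–305 g) received sc injections in 0.2 mL sesame oil together with 17β-estradiol (0.1×10^-3 mg), starting 3 h before bilateral ovariectomy. Injections were repeated every 12 h for 3 days. On day 12 the animals were sacrificed and opened by longitudinal ventral incision, and the intact uteri were removed to examine the fetuses.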

Experiment [5] concerns Rattus norvegicus. As to the kind of experiment: Progestational activity in 9-day old pregnant bilateral ovariectomized Sprague-Dawley albino rat assessed as viable fetus at 0.074 to 0.15 mg, sc for 3 days beginning 3 hrs prior to overiectomy measured on day 12 in presence of 17beta-estradiol. It counts as functional, organism-based. In a few lines: as §1
Experiment [6] concerns the target 3-alpha-(or 20-beta)-hydroxysteroid dehydrogenase (Streptomyces exfoliatus) (UniProt P19992). As to the kind of experiment: Time-dependent inhibition of 20beta-hydroxy steroid dehydrogenase in Streptomyces hydrogenans assessed as inhibition of […] at 50 uM. In a few lines:
as §2

The subject of experiment [7] is Rattus norvegicus. The experiment is described as follows: Progestational activity in 9-day old pregnant bilateral ovariectomized Sprague-Dawley albino rat assessed as unresorbed fetus at 0.074 mg, sc for 2 days beginning 3 hrs prior to overiectomy measured on day 12 in presence of 17beta-estradiol. It counts as functional, organism-based. The method in brief:
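Pregnant albino rats (Holtzman, day 9, 275–305 g) were used in a group of five. They received a subcutaneous steroid/17β-estradiol mixture in 0.2 mL sesame oil 3 h before bilateral ovariectomy and a second injection 12 h later, with nothing given afterwards. On day 12 the rats were sacrificed and autopsied, and the intact uteri removed to score the fetuses.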

Experiment [8] has as its target 3-alpha-(or 20-beta)-hydroxysteroid dehydrogenase (Streptomyces exfoliatus) (UniProt P19992). The experiment is described as follows: Irreversible inhibition of 20beta-hydroxy steroid dehydrogenase in Streptomyces hydrogenans assessed as inhibition of […] at 50 uM. The method in brief: as §2

Sequence of 3-alpha-(or 20-beta)-hydroxysteroid dehydrogenase (Streptomyces exfoliatus) (P19992 whole entry): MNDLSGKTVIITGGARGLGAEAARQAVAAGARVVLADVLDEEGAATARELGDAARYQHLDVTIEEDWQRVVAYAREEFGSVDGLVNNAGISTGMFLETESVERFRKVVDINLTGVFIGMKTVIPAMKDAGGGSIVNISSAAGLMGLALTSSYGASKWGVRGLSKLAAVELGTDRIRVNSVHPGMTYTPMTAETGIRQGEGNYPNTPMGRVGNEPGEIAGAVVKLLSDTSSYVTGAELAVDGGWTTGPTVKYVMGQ

For `CC(=O)[C@H]1CC[C@H]2[C@@H]3CCC4=CC(=O)CC[C@]4(C)[C@H]3[C@H](OC(=O)CBr)C[C@]12C`, the result in the experiment with Rattus norvegicus [1] was Active.

Turning to `CC(=O)O[C@]1(C(C)=O)CC[C@H]2[C@@H]3C[C@H](C)C4=CC(=O)CC[C@]4(C)[C@H]3CC[C@@]21C`, the outcome with Rattus norvegicus [2] was Active.

`CC(=O)[C@H]1[C@H](OC(=O)CBr)C[C@H]2[C@@H]3CCC4=CC(=O)CC[C@]4(C)[C@H]3CC[C@@]21C`: the T1/2 in experiment [3] worked out at 4 h. Besides, in the experiment on Rattus norvegicus [1], the outcome was Active.

As to `CC(=O)[C@H]1CC[C@H]2[C@@H]3CCC4=CC(=O)CC[C@]4(C)[C@H]3CC[C@]12C`, in the experiment with Rattus norvegicus [4], the outcome was Active.

For the molecule `CC(=O)[C@@]1(OC(=O)CBr)CC[C@H]2[C@@H]3C[C@H](C)C4=CC(=O)CC[C@]4(C)[C@H]3CC[C@@]21C`, the T1/2 in experiment [3] is 15 h. Besides, the outcome in the experiment with Rattus norvegicus [5] and with Rattus norvegicus [7] was Active. The inhibition entry in experiment [6] and in experiment [8] was “Active” each time. In the experiment with Rattus norvegicus [1], the outcome was inactive.

Turning to `C[C@]12CC[C@H]3[C@@H](CCC4=CC(=O)CC[C@@H]43)[C@@H]1CC[C@@H]2OC(=O)CBr`, the result in the experiment with Rattus norvegicus [1] was Active.
